Laboratory results as given in article PMC4719142 (ACS Chemical Biology, 2015).

Key:
several other cell lines = settings: literature values across several other cell lines ref 33, 34; cited from earlier work
L363 cells = experiment: Cell viability; format: cell-based, Human; settings: L363, 72 h treatment, four replicates ± SEM
Outline: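 MTS viability run in quadruplicate at the stated times and doses. Lines were grown in RPMI-1640 with 2 mM L-glutamine, 10% FBS and penicillin/streptomycin at 37 °C, 5% CO2. MTS reagent was added directly for 90 min at 37 °C. Formazan absorbance was read at 500 nm. Viability was normalised to DMSO-treated wells.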

## CN(C)c1ccc(Nc2c3ccc(NC(=O)CCN4CCCC4)cc3nc3cc(NC(=O)CCN4CCCC4)ccc23)cc1 [BRACO-19]
Several other cell lines
  IC50: 1 to 13 µM
L363 cells
  IC50: 15.3 ± 4.3 µM
